From PubChem
Yeast tox: yeast growth toxicity, wild-type and mutant, primary screen, cytotoxicity control for eIF2B function restoration project, wild-type and eIF2Bepsilon R284H mutant, A595 | growth inhibition, % at 25 µM (by protocol) | 30,000 compounds, 0.3% hits | S. cerevisiae wild-type growth, A595 turbidity, 16 h;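 active = mutant and wild-type yeast strains alike exhibit over 30% growth inhibition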;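 also: 0% = untreated cell controls and 100% = YPD media blanks without cells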
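Test system: Wild-type and eIF2Bepsilon-R284H mutant S. cerevisiae, screened separately | Dosing: Single 25 µM compound dose in 0.2% DMSO | Schedule: 16 h compound exposure during growth at 30 °C | Detection: A595 turbidity | Evaluation: Growth inhibition (%) versus cell controls and blanks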
eIF2B yeast act: GCN4-lacZ reporter reduction in eIF2B-epsilon mutant yeast, primary screen, S. cerevisiae, eIF2B-epsilon R284H, Beta-Glo luminescence; inhibition, % at 25 µM (by protocol); 27,000 compounds, 0.91% hits; AID 688, 2007;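 active = mutant luminescence inhibited past about 50% while wild type luminescence and mutant growth stay under set limits, limit read from the data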
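Material – yeast eIF2B-epsilon R284H mutant carrying GCN4–beta-galactosidase fusion · Medium – YPD yeast growth medium · Compound – one concentration, 25 µM, 0.25% DMSO · Times – 16 h at 30 °C exposure · Signal – Beta-Glo luminescence plus absorbance at 595 nm · Read-out – % inhibition of reporter signal and growth versus controls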
* = called active by the depositor; nt = not tested or not shown. Only some compounds are listed: those with a hit (about 1% of all), similar ones and a draw of the others.

SMILES	Yeast tox	eIF2B yeast act
N#Cc1cc2c(nc1SCC(=O)Nc1cc(Cl)ccc1Cl)C1CCN2CC1	-6	12
COCCn1c(-c2ccccc2)cc(C(=O)O)c1C	-7	51*
CCNc1ccc(P(=S)(N(C)C)N(C)C)cc1	-2	10
CCC(C)NS(=O)(=O)c1ccc(OCC(=O)N2CCN(CC)CC2)cc1 (stereo not drawn)	-1	-14
CCCn1ncc(C(=O)O)c1C	-16	nt
CCCCOP(=O)(OCCCC)/C(C#N)=C(/C)O	-1	nt
CCN1C(=O)c2ccccc2Sc2ccc(C(=O)N3CCC4(CC3)OCCO4)cc21	-18	27
COC(=O)C(O)(c1ccc(N(C)C(=O)OC(C)C)cc1)C(F)(F)F (stereo not drawn)	-9	6
CCN1CCC(O)(c2ccccc2)C(C(=O)c2ccccc2)C1 (stereo not drawn)	17	-17
CN(C)P(=O)(C(Cl)=C(N1CCCCC1)N1CCCCC1)N(C)C	-2	58*
COP(=O)(OC)C1(Nc2ccc(C)cc2)CCCCC1	49*	24
CN1C(=O)c2ccccc2Sc2ccc(C(=O)N3CCC4(CC3)OCCO4)cc21	8	63*
